The text below walks through data of publication PMC11443182 (Science signaling, 2024).

“Also recorded” adds a separate entry of the source.

For test [1], the system named is WT and mutant AT1Rs (p-ERK/t-ERK) in GqKO cells. In words: ERK phosphorylation Western blot, HEK293 GqKO cells, WT and mutant AT1Rs. To be noted: for ERK activation in GqKO cells: HEK293 GqKO cells vs WT cells, AngII 1 μM, TRV023 10 μM, Telm 10 μM. Format: cell-based, human. The gist of the method:
(§1)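 Receptor constructs (plasmid amounts adjusted to equalise receptor expression by radioligand binding) transfected with lipofectamine 2000 into cells grown in MEM with 10% FBS. […] RIPA lysis with protease/phosphatase inhibitors, 1 h at 4°C. SDS-PAGE/PVDF; phospho-ERK1/2 (1:1000) normalised to total ERK1/2 (1:2000).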
For orientation: Immunoblotting shows a protein as a band on a membrane.

In test [2] the test system is AT1R mutants (Gq). Nature of the test: G protein activation TRUPATH BRET assay. The format is cell-based, human. To be noted: AngII concentration response; any of the AT1R mutants. On the technique in general: In BRET a luciferase serves as donor, and the signal depends on an acceptor being close.
In test [3] the test system is AT1R mutants / GRK2. In words: GRK2 recruitment BRET assay, AT1R mutants. The format is cell-based, human. To be noted: GRKΔ4 cells; AngII 1 μM, TRV023 10 μM; 5 min. A digest of the protocol:
(§2)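 GRK2/3/5/6-null HEK293 cells were PEI-transfected with WT or mutant AT1R-Rluc8 (DNA adjusted to match expression) plus 1 µg C-terminally YFP-tagged GRK2. After 24 h they were plated at 50,000/well in 2% FBS starvation MEM. […] Plates were read at 37 °C (530/480 nm), and net BRET was taken as ligand minus vehicle.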

Test [4] deals with AT1R / GRKs. To be noted: cited from earlier work.
The subject of test [5] is WT and mutant AT1Rs (nuclear ERK activity). Nature of the test: Nuclear ERK BRET. Format: cell-based, human.
The subject of test [6] is AT1R mutants / GRK3. Nature of the test: GRK3 recruitment BRET assay, AT1R mutants. Format: cell-based, human. As to conditions: GRKΔ4 cells; AngII 1 μM, TRV023 10 μM; 5 min. The gist of the method:
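HEK293 cells lacking GRK2/3/5/6 PEI-transfected with WT or mutant AT1R-Rluc8 (DNA adjusted to equalise expression) and 1 µg GRK3-YFP (C-terminal tag). Replated after 24 h at 50,000/well in starvation MEM with 2% FBS. […] Read at 37°C, 530/480 nm; net BRET = ligand minus vehicle.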

The test system of test [7] is FLAG-tagged human WT AT1R. The format is cell-based. To be noted: AngII 1 μM, TRV023 10 μM, 10 min, N=5. A digest of the protocol:
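Expi293F cells with inducible N-terminal FLAG-human AT1R (~2.5×10^6 density) were induced 30–36 h with doxycycline 4 µg/mL plus 5 mM butyrate, with expression checked by radioligand binding. […] Receptor was solubilized in MNG/CHS buffer with 1 µM losartan and PhosSTOP, purified on M1 anti-FLAG (EDTA/FLAG-peptide elution), TCA-precipitated, then reduced (TCEP) and alkylated (iodoacetamide) in 8 M urea/EPPS pH 8.5.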

The test system of test [8] is WT AT1R. In words: β-arrestin recruitment BRET assay, WT AT1R. The format is cell-based, human. As to conditions: HEK293 cells; WT AT1R-RLuc8, β-arrestin2-eGFP; 10 min, 37 °C; N=5. Background: Recruitment of arrestin is a read-out of receptor activation apart from second messengers.
Test [9] has as its system AT1R C-terminal tail mutants (PROX, MID, DIST, NULL). Nature of the test: β-arrestin recruitment BRET assay, AT1R C-terminal tail mutants. As to conditions: HEK293 cells, 10 min, 37 °C, N=5. The format is cell-based, human.
The subject of test [10] is AT1R-PROX mutant (nuclear ERK activity). In words: Nuclear ERK BRET. Format: cell-based, human. As to conditions: HEK293T cells; AngII 1 μM; 5 min; vs WT receptor. The gist of the method:
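WT or mutant AT1R (DNA adjusted for expression) PEI-co-transfected with 50 ng nuclear-localised EKAR biosensor with a NanoLuciferase donor. After 24 h, replated at 50,000/well in starvation MEM with 0.5% FBS, ± PTX 200 ng/mL. […] Read at 37°C, 530/480 nm; net BRET = ligand minus vehicle.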

Test [11] deals with AT1R C-terminal tail mutants (p-ERK/t-ERK). Nature of the test: ERK phosphorylation Western blot, HEK293 cells, AT1R mutants. The format is cell-based, human. As to conditions: 10 min, N=8-9. A digest of the protocol: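 HEK293 cells in 6-well plates were lipofectamine 2000-transfected with WT or mutant AT1R, with DNA adjusted to matched expression. Medium was refreshed on day 1. […] RIPA lysates with protease/phosphatase inhibitors were run on SDS-PAGE/PVDF and probed for phospho-ERK1/2 (1:1000) versus total ERK1/2 (1:2000) overnight at 4 °C.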

Test [12] deals with AT1R / β-arrestin. To be noted: receptor "pre-phosphorylated"; AngII vs TRV023; cited from earlier work.
In test [13] the test system is AT1R WT / GRK2. In words: GRK2 recruitment BRET assay, WT AT1R. As to conditions: GRKΔ4 cells; AngII 1 μM, TRV023 10 μM; 5 min. The format is cell-based, human. A digest of the protocol: as §2
In test [14] the test system is AT1R C-terminal tail mutants (PROX, MID, DIST, NULL). Nature of the test: DiscoverX active endocytosis assay. Format: cell-based, human. To be noted: U2OS cells; β-arrestin2-EA; 3 h 37 °C; chemiluminescence; N=3. The gist of the method: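 U2OS cells stably expressing β-arrestin2-EA and endosome-localized PK were transfected with WT or mutant AT1R, replated next day at 35,000 cells/well, and treated with ligands 3 h at 37 °C two days post-transfection. PathHunter detection reagents were added with 1 h RT incubation, then β-gal complementation chemiluminescence was read. Results are expressed as fold of untreated cells.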

Test [15] concerns AT1R mutants (Ca2+ response). In words: FLIPR Ca2+ assay, AT1R mutants. Format: cell-based, human. As to conditions: HEK293T cells; AngII serial doses, 37 °C; AUC; n=5. A digest of the protocol:
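HEK293T cells (500,000/well) were transfected 24 h after seeding with WT, or adjusted amounts of PROX or MID AT1R giving equal expression. Next day they were replated at 50,000/well overnight and loaded with Calcium 6 dye 2 h at 37 °C.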

Test [16] concerns AT1R C-terminal tail mutants (PROX, MID, DIST, NULL). In words: β-arrestin1 endocytosis BRET assay, AT1R mutants. Format: cell-based, human. As to conditions: HEK293 cells; β-arrestin1-RlucII/FYVE; 25 min 37 °C; N=4. The gist of the method: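 HEK293 cells coexpressing WT or mutant AT1R, β-arrestin1-RlucII and endosomal FYVE-eGFP were reseeded next day on poly-L-ornithine plates (~25,000/well). […] Coelenterazine 400a (5 µM final) was added 2 min before reading (410/80 and 515/30 nm). Results are given as fold of untreated BRET; N=4.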

Test [17] has the same test system. In words: Intramolecular FlAsH BRET. Format: cell-based, human. To be noted: HEK293 cells, 10 min, N=4.
In test [18] the test system is WT AT1R. In words: Intramolecular FlAsH BRET. The format is cell-based, human. To be noted: HEK293 cells, AngII 1 μM, TRV023 10 μM, 10 min, N=4. The gist of the method: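 HEK293 cells were Fugene HD-cotransfected with 1.5 µg AT1R and 0.1 µg of each rLuc–β-arrestin2–FlAsH construct. At 48 h cells in HBSS were labeled with 2.5 µM TC-FlAsH (or mock) for 30 min at RT, washed in BAL buffer and plated at 100,000/well. […] Six readings were taken (440–480 / 525–585 nm). Net BRET was calculated after mock-label and vehicle subtraction; N=4.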

Test [19] deals with WT AT1R (p-ERK/t-ERK). In words: ERK phosphorylation Western blot, HEK293 cells, WT AT1R. The format is cell-based, human. As to conditions: AngII 1 μM, TRV023 10 μM, 10 min, N=8-9. A digest of the protocol:
as §1

As for `CCCc1nc2c(C)cc(-c3nc4ccccc4n3C)cc2n1Cc1ccc(-c2ccccc2C(=O)O)cc1` [Telm, telmisartan], in test [1] (10 min, N=7-8), the “ERK activation in GqKO cells” value was “did not induce ERK activation”.

As for “angiotensin II (DRVYIHPF; Angiotensin-2; UniProt P01019 25-32, looked up) [AngII]”, the “EC50 of G protein activation, AT1R mutants” value in test [2] was “No difference in EC50”. For the same compound, in test [3], the “GRK2 recruitment, DIST mutant” value is “significantly impaired”; the “GRK2 recruitment, MID mutant” value is on record as “significantly impaired”; the “GRK2 recruitment, PROX mutant” value is “robust recruitment”. Further, in test [4], the GRK recruitment result is “recruits GRK2/3 and GRK5/6”. Also, the “nuclear ERK activation” value in test [5] (HEK293T cells, AT1R WT and all AT1R mutants, AngII 1 μM, 5 min, net BRET) is on record as “increase in ERK activation”. Also, the “GRK3 recruitment, MID mutant” value in test [6] is “impaired in response to TRV023, but not AngII”. Also, the “ERK activation in GqKO cells” value in [1] (10 min, N=7-8) was “substantially lower in GqKO cells compared to WT cells”. Besides, the “ERK activation in GqKO cells, PROX mutant” value in test [1] (HEK293 GqKO cells, AT1R-PROX, 10 min, N=7-8) is recorded as “most impairment relative to WT cells; also recorded: more substantially diminished in cells lacking Gq”. The “phosphorylation in DIST region” value in test [7] (DIST region) is “comparable amounts of phosphorylation in the DIST region”. In [7] (PROX: Ser326, Ser328, Ser331, Thr332), the “phosphorylation in PROX region” value is listed as “The magnitude of increase was greatest in the proximal region of the tail; also recorded: the greatest increase in receptor phosphorylation occurred in the PROX region”. In test [8], the “β-arrestin recruitment (net BRET)” value is on record as “robust β-arrestin recruitment”. Besides, in [9] (AT1R-DIST mutant), the “β-arrestin recruitment (net BRET), AT1R-DIST” value was “robust β-arrestin recruitment”. In addition, the “reduction of β-arrestin recruitment, MID sites mutated” value in test [9] (AT1R-MID mutant) is 50%. The “reduction of β-arrestin recruitment, PROX sites mutated” value in [9] (AT1R-PROX mutant) was 50%. The “nuclear ERK response, PROX mutant” value in test [10] is recorded as “significantly impaired ERK response compared to WT receptor”. Besides, the “ERK phosphorylation, AT1R-MID” value in [11] (AT1R-MID vs WT AT1R) is on record as “somewhat higher activation of ERK phosphorylation”. Moreover, the “ERK phosphorylation, all phosphorylation-deficient mutants” value in test [11] (AngII 1 μM, TRV023 10 μM) is given as “largely similar to that of the WT AT1R”. Besides, the “allosteric interaction with β-arrestin” value in test [12] is “somewhat stronger allosteric interaction with β-arrestin than does TRV023”. Moreover, the “GRK2 recruitment, AT1R WT” value in test [13] is listed as “robust recruitment”. Further, in [14], the “AT1R internalization: requirement of DIST phosphorylation” value was “largely dispensable”; the “AT1R internalization: requirement of PROX and MID phosphorylation” value was “required for AT1R internalization”. Besides, in [15], the “EC50 of Ca2+ response” value was “no difference in EC50” and the “maximal Ca2+ response, AT1R-PROX” value is reported as “reduced maximal Ca^2+ response”. Also, the “AT1R internalization: requirement of DIST phosphorylation” value in test [16] is on record as “largely dispensable”. Also, the “β-arrestin2 FlAsH profile, AT1R-DIST” value in test [17] is listed as “more comparable to that of the WT AT1R”. Moreover, in [18], the “β-arrestin2 conformation, six FlAsH sensor profile” value is reported as “distinct β-arrestin conformations”. Further, the “FlAsH4 BRET signal” value in test [18] (Telm 10 μM) is given as “significant decrease in BRET compared to the shape profile induced by Telm”. For the same compound, the “ERK phosphorylation (p-ERK/t-ERK)” value in test [19] is recorded as “significant increase in ERK phosphorylation”.

Take pertussis toxin [PTX]: the “PTX block of AngII-stimulated nuclear ERK” value in test [5] (PTX 200 ng/mL pretreatment, stimulated by AngII, WT and mutant receptors) was “about 50%”. Moreover, in [5] (PTX 200 ng/mL pretreatment, stimulated by TRV023, WT and mutant receptors), the “PTX block of TRV023-stimulated nuclear ERK” value is recorded as “about 50%”. The “inhibition of AngII-induced ERK activation by PTX” value in test [1] (GqKO cells, PTX pretreatment before AngII, WT and mutant AT1Rs) was “largely blocked AngII-induced ERK activation”.
